CFTR F508del cor – CFTR F508del correction in bronchial cells. 0.36% of 350,000 active. CFBE cells, YFP halide quenching; stimulated with forskolin plus potentiator P3; % fluorescence drop versus neutral controls. AID 720511. activity (quench increase), % at 7.58 µM;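 active = mean added fluorescence quench of at least 8% versus neutral control, with both replicates also reaching 8%; inconclusive = only one of the mean or replicate conditions met; inactive = mean below 8% and not both replicates reaching 8%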;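 note: cells transiently co-express mutant CFTR-F508del with the halide-sensitive YFP; corrector assay measuring rescue of mutant channel to the surface after 24 h compound exposure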
Statin myotox sup – protects C2C12 myotubes from simvastatin toxicity; ATP luminescence, 48 h; scaled: DMSO 0, geranylgeraniol control 100; 0.78% of 330,000 active; rescue of ATP level, % at 7.49 µM;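 active = mean ATP rescue above about 67%, or every replicate alone reaching that limit, limit read from the data, passing the limit was not always enough; inconclusive = no clear call, values can overlap the other calls; inactive = mean under the limit and some replicate under it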;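 note: myotubes were challenged with 10 µM simvastatin during compound exposure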
DENV2 CPE rescue – DENV2-induced cell death inhibition; 1.7% of 350,000 active; CPE inhibition, % at 9.99 µM; DENV2-infected cells, cytopathic effect rescue, plate reader; in the data active = CPE inhibition above about 20%, passing the limit was not always enough; inconclusive = no clear call, values can overlap the other calls; tested in BHK-21 cells;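 note: 0% = median of neutral control wells and 100% = median of positive control wells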
ERp5 inh – inhibitors of human ERp5; ERp5 insulin aggregation, absorbance 650 nm, 90 min; inhibition, % at 9.99 µM; 0.05% of 350,000 active; AID 651711;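 active = mean replicate inhibition above about 25%, with every replicate also reaching it, limit read from the data, passing the limit was not always enough; inconclusive = only one of those two criteria met; inactive = neither criterion met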
Target sequence (Q15084 whole entry, looked up): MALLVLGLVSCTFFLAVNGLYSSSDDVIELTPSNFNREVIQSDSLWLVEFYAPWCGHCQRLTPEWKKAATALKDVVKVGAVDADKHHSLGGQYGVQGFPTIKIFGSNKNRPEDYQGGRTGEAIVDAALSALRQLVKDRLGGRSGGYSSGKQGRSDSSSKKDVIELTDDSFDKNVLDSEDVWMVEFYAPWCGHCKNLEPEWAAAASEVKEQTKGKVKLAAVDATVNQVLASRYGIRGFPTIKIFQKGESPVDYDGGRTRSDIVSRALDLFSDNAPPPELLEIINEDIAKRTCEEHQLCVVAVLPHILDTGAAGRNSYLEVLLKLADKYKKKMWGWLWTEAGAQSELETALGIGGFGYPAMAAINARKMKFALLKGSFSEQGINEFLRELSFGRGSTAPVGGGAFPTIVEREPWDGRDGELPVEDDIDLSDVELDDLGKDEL
PDI inh – inhibitors of human protein disulfide isomerase | P07237 | PDI insulin aggregation turbidity, A650, 90 min | inhibition, % at 10 µM | 0.052% of 350,000 active;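 active = mean inhibition across replicates of 30% or more, whatever share of single replicates reach that level; inconclusive = mean inhibition below 30% while every single replicate reaches 30%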
Cneo AK release – causes C. neoformans cell lysis; adenylate kinase release luminescence, 4 h; normalised: neutral wells 0, clomiphene wells 100; 0.2% of 360,000 active; lysis activity, % at 15 µM;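 active = mean lysis activity across replicates of at least 80%, whatever share of replicates individually reach that level; inactive = mean lysis activity below 80%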
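Test system: log-phase Cryptococcus neoformans yeast cells; Quantity: yeast cell density of 5 × 10^6 cells/mL; Buffer or medium: YPD; Doses: single compound concentration per well; Timing: 4 h at 37 °C static, read 1 h later; Measured by: AK luminescence; Read-out basis: lysis from increased AK signal; Control set: Clomiphene as positive control.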
* marks the source's active call; other numbers are inactive results; u = inconclusive; x = no result given; ! = a repeat was not active. A selection: hits, their analogues and other compounds. The true share with any hit is near 2.3%.

SMILES	CFTR F508del cor	Statin myotox sup	DENV2 CPE rescue	ERp5 inh	PDI inh	Cneo AK release
COc1ccc(CNC(=O)C2CCN(S(=O)(=O)c3ccc4c(c3)C(C)(C)C(=O)N4C)CC2)cc1	2	86*	2	0	-1	0
C[C@@H]1CN([C@H](C)CO)C(=O)c2cccc(NS(C)(=O)=O)c2O[C@H]1CN(C)C	0	8	9	-2	x	47
C[C@H](CO)N1C[C@H](C)[C@H](CN(C)C(=O)Nc2ccc(C(F)(F)F)cc2)OCCCC[C@H](C)Oc2ccc(NC(=O)Nc3ccc(C(F)(F)F)cc3)cc2C1=O	3	x	-6	x	x	14
COc1ccc(NC(=O)Nc2ccc3c(c2)CC(=O)N([C@H](C)CO)C[C@H](C)[C@H](CN(C)C(=O)NC2CCCCC2)O3)cc1	0	-11	29*	3	x	-3
COc1ccccc1-c1noc(-c2ccncc2)n1	x	112*	x	x	-9	1
C[C@H](CO)N1C[C@H](C)[C@@H](CN(C)C(=O)CN(C)C)Oc2cc(Br)ccc2S1(=O)=O	0	6	33*	3	x	-2
CCCN(C)C[C@H]1Oc2ncc(-c3cccc(C#N)c3)cc2C(=O)N([C@@H](C)CO)C[C@@H]1C	1	1	-5	0	x	-6
CC(=O)N(C)C[C@H]1Oc2cc(-c3ccccc3)ccc2S(=O)(=O)N([C@@H](C)CO)C[C@@H]1C	x	8	33*	1	x	2
O=[N+]([O-])c1cc(/C=N/O)ccc1Sc1ccccc1	x	171*	x	x	-2	-1
COc1ccc2sc3cccc(NCCN(C)C)c3c(=O)c2c1	12*	x	2	0	x	x
O=C(CSc1ccc(-c2cccnc2)nn1)Nc1ccc(Br)cc1	-2	-3	30*	5	8	5
COCC#Cc1ccc2c(c1)O[C@H](CN(C)C(=O)NC(C)C)[C@@H](C)CN([C@@H](C)CO)S2(=O)=O	0	1	-3	-2	x	14
COC(=O)[C@@H]1C[C@@H]2CC[C@@H](O)C[C@@H]2N1Cc1ccc(Cl)cc1	0	-7	-1	-2	-4	1
CCCOc1nnnn1-c1ccccc1	x	4	x	x	-1	-2
COc1ccc(S(=O)(=O)N[C@@H]2C=C[C@@H](CC(=O)N3CCC(Cc4ccccc4)CC3)O[C@H]2CO)cc1	0	23	-6	-5	x	95*
COc1ccc(NC(=O)Nc2cccc3c2O[C@@H](CN(C)C(=O)Nc2ccc4c(c2)OCO4)[C@@H](C)CN([C@H](C)CO)C3=O)cc1	-1	-12	-8	-6	x	-3
CN(C)CC#Cc1ccc([C@H]2[C@H](CO)N3CCCCN(C(=O)C4CCC4)C[C@@H]23)cc1	3	5	4	1	x	2
CCCC#Cc1ccc2c(c1)O[C@H](CN(C)C(C)=O)[C@H](C)CN([C@@H](C)CO)S2(=O)=O	1	-7	-4	-5	x	-2
O=C(C[C@H]1C[C@@H]2c3cc(NC(=O)Nc4ccccc4F)ccc3O[C@@H]2[C@H](CO)O1)NC1CCCCC1	0	-5	-3	4	x	22
C[C@H]1CN([C@@H](C)CO)C(=O)c2cc(NS(=O)(=O)c3ccc(Cl)cc3)ccc2O[C@H]1CN(C)S(=O)(=O)c1cccs1	2	u	22*	-1	x	-1
COCC(=O)N1CC2(C1)CN(Cc1cccc(Cl)c1)[C@@H](CO)c1[nH]c3cc(OC)ccc3c12	0	x	0	-1	x	x
O=c1c2ccccc2oc2cc(-c3ccc4[nH]ccc4c3)ccc12	10*	-33	2	6	0	-3
O=C(C[C@H]1C[C@@H]2c3cc(NC(=O)Nc4ccc(F)cc4)ccc3O[C@@H]2[C@H](CO)O1)NC1CCCCC1	1	-23	9	4	x	0
COc1cc(C)c(Cl)cc1S(=O)(=O)N1CCCC1	3	x	-2	3	10	x
COCC(=O)N1C[C@H](C)[C@H](OC)CN(C)C(=O)c2cc(NS(C)(=O)=O)ccc2OC[C@H]1C	2	-13	-4	-1	x	0
SMILES	CFTR F508del cor	Statin myotox sup	DENV2 CPE rescue	ERp5 inh	PDI inh	Cneo AK release
Cc1ccccc1-c1cnc2c(c1)C(=O)N([C@@H](C)CO)C[C@H](C)[C@H](CN(C)C(=O)c1ccncc1)O2	-1	18	3	3	x	-1
CO[C@H]1CN(C)C(=O)c2cc(NC(=O)C3CC3)ccc2OC[C@@H](C)N(C(=O)CN(C)C)C[C@H]1C	2	2	-5	-3	x	-1
CCOC(=O)[C@@H]1[C@H]2COc3ccc(Br)cc3[C@@H]2N2C(=O)N(c3ccc(C)cc3)C(=O)[C@]12C	-3	-11	51*	-2	-1	3
CC(C)NC(=O)N(C)C[C@@H]1Oc2ccc(NC(=O)Cc3ccccc3)cc2C(=O)N([C@@H](C)CO)C[C@H]1C	0	8	-3	-4	x	-3
O=C(NCC[C@H]1CC[C@@H](NS(=O)(=O)c2ccc(F)cc2)[C@H](CO)O1)c1ccc2c(c1)OCO2	1	13	2	0	x	95*
C[C@H]1CCCCO[C@@H](CN(C)S(=O)(=O)c2cccs2)[C@@H](C)CN([C@@H](C)CO)C(=O)c2cc(NC(=O)Nc3ccc(F)cc3)ccc2O1	-5	-42	-13	-2	x	1
Nc1ccc(C(CC(=O)O)n2cccc2)cc1 (stereo not given)	-2	9	-3	-2	2	-5
O=C(C[C@H]1CC[C@H]2[C@@H](COC[C@@H](O)CN2C(=O)c2cc(Cl)cc(Cl)c2)O1)N1CCc2ccccc2C1	-2	81*	0	x	x	0
Cc1cccc(-c2ccc([C@H]3[C@@H](CO)N4CCCCN(S(=O)(=O)c5cccc(C)c5)C[C@H]34)cc2)c1	-3	x	55*	-3	x	12
COc1cc2c(c(OC)c1OC)-c1ccc(OC)c(=O)cc1C(NC(C)=O)CC2 (stereo not given)	1	-35	-3	0	-6	0
CCOc1ccccc1OCCOc1ccccc1CC	x	128*	x	x	-12	-3
O=C(NCC[C@@H]1CC[C@@H](NS(=O)(=O)c2ccc(Cl)cc2)[C@@H](CO)O1)Nc1ccc(F)cc1	-1	x	33*	0	x	x
COc1cc(OC)cc(-c2c(-c3cccs3)c3cc(Br)ccc3n2C)c1	-2	-3	-23	1	-7	6
COCC(=O)N(C)C1(c2nnnn2CCOC(=O)Nc2cccc3ccccc23)CCCC1	x	98*	x	x	-8	3
CN1CCN(C(=O)C[C@H]2CC[C@@H]3[C@H](COC[C@H](O)CN3Cc3cccc(Cl)c3)O2)CC1	1	5	3	3	x	51
O=C(NCc1ccccc1)c1ncn(Cc2ccccc2)c1C(=O)NCc1ccccc1	-1	8	x	7	0	-3

High-throughput results as filed in PubChem BioAssay.
